Data taken from ChEMBL document CHEMBL1130346, “A new rational hypothesis for the pharmacophore of the active metabolite of leflunomide, a potent immunosuppressive drug” (J Med Chem, 1997).

How the values were obtained:
Mus musculus [1] = organism: Mus musculus; test: The compound was tested for in vitro mixed lymphocyte reaction.; type: functional, organism-based
Procedure, shortened: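 Bidirectional murine MLR using BALB/c and DBA/2 splenocytes isolated on Ficoll-Hypaque. 5×10⁴ cells of each strain were cocultured in triplicate for 96 h with serial dilutions of compound (20 mM DMSO stock), with DMSO-matched controls. Medium was RPMI 1640 with 5% FBS. [³H]thymidine (1 µCi) was added for the last 18 h. IC50 is 50% inhibition of proliferation versus untreated cultures; at least three experiments.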

[2] = In vitro inhibition of lymphocyte activated CD2 antigens induced by monoclonal antibody; type: functional, Homo sapiens
Procedure, shortened: (§1)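 Human PBMC from healthy donors, separated on Ficoll-Hypaque, at 10⁶ cells/mL in RPMI 1640 with 10% FBS. Cells were incubated with test compounds and stimulated with an optimal concentration of anti-CD3 mAb OKT3 for 24 h at 37 °C in 5% CO₂. CD2, CD25 and CD71 were read by immunofluorescence staining and flow cytometry. IC50 values came from at least two experiments, which differed by less than 10%.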

[3] = In vitro inhibition of lymphocyte activated CD25 antigens induced by monoclonal antibody; type: functional, Homo sapiens; procedure, shortened: as §1
[4] = In vitro inhibition of lymphocyte activated CD71 antigens induced by monoclonal antibody; type: functional, Homo sapiens; procedure, shortened: as §1
Mus musculus [5] = test: Inhibition of paw edema formation in mouse after an peroral dose of 10 mg/kg; Thickness of paw =2.45+/-0.14 mm; type: functional; conditions: route oral
[6] = In vitro inhibition of expression of lymphocyte activated CD2 antigens induced by monoclonal antibody; type: functional; conditions: Homo sapiens; procedure, shortened: as §1
[7] = In vitro inhibition of expression of lymphocyte activated CD25 antigens induced by monoclonal antibody; type: functional; conditions: Homo sapiens; procedure, shortened: as §1
[8] = In vitro inhibition of expression of lymphocyte activated CD71 antigens induced by monoclonal antibody; type: functional; conditions: Homo sapiens; procedure, shortened: as §1
Mus musculus [9] = test: Inhibition of paw edema formation in mouse after an ip dose of 10 mg/kg; Thickness of paw = 2.38+/-0.07 mm; type: functional; conditions: route intraperitoneal
Mus musculus [10] = organism: Mus musculus; test: animal or person; conditions: ip, read-out: Inhibition
Mus musculus [11] = organism: Mus musculus; test: animal or person; conditions: ip, read-out: Inhibition; remark: listed apart in the source

| IC50 (Mus musculus [1]) [µM] | IC50 [2] [µM] | IC50 [3] [µM] | IC50 [4] [µM] | IC50 [6] [µM] | IC50 [7] [µM] | IC50 [8] [µM] | Compound | inhibition in vivo at 10 mg/kg (Mus musculus [5]) [%] | inhibition in vivo at 10 mg/kg (Mus musculus [9]) [%] | inhibition in vivo at 50 mg/kg (Mus musculus [10]) [%] | inhibition in vivo at 5 mg/kg (Mus musculus [11]) [%] |
| --- | --- | --- | --- | --- | --- | --- | --- | --- | --- | --- | --- |
| 45.9 | 95.4 | > 100 | > 100 |  |  |  | O=C1COC(O)=C1C(=O)Nc1ccc(C(F)(F)F)cc1 |  |  |  |  |
| 71.6 | 90.8 | 96.4 | 78.1 |  |  |  | CCO/C(O)=C(/C(C)=O)C(=O)Nc1ccc(C(F)(F)F)cc1 |  |  |  |  |
| 41.3 | 50.9 | 89.9 | 74.6 |  |  |  | C/C(O)=C(\C#N)C(=O)Nc1ccc(C(F)(F)F)cc1 [TERIFLUNOMIDE] |  |  |  |  |
| 9.6 |  |  |  | 126 | 130 | > 100 | Cc1oncc1C(=O)Nc1ccc(C(F)(F)F)cc1 [LEFLUNOMIDE] | 45 |  |  |  |
| 3.4 | 13.8 | 14.8 | 66.5 |  |  |  | O=C1CCC(O)=C1C(=O)Nc1ccc(C(F)(F)F)cc1 |  |  |  |  |
| 1.65 | 3 | 2.4 | 4.4 |  |  |  | O=C(Nc1ccc(C(F)(F)F)cc1)c1ccccc1O |  | 43 |  |  |
| 11.9 | 15.3 | 18.4 | 18.8 |  |  |  | CC(O)=C(C(=O)Nc1ccc(C(F)(F)F)cc1)C(=O)Nc1ccc(C(F)(F)F)cc1 |  |  |  |  |
| 1.25 | 2.9 | 2.9 | 11 |  |  |  | O=C1CCCC(O)=C1C(=O)Nc1ccc(C(F)(F)F)cc1 |  |  |  |  |
|  |  |  |  |  |  |  | C/C=C/C[C@@H](C)[C@@H](O)[C@H]1C(=O)N[C@@H](CC)C(=O)N(C)CC(=O)N(C)[C@@H](CC(C)C)C(=O)N[C@@H](C(C)C)C(=O)N(C)[C@@H](CC(C)C)C(=O)N[C@@H](C)C(=O)N[C@H](C)C(=O)N(C)[C@@H](CC(C)C)C(=O)N(C)[C@@H](CC(C)C)C(=O)N(C)[C@@H](C(C)C)C(=O)N1C [CYCLOSPORINE] |  |  | 83 | 48 |
